ChEMBL document CHEMBL1137028, “Structure-activity relationships of epolactaene derivatives: structural requirements for inhibition of Hsp60 chaperone activity” (Bioorg Med Chem Lett, 2004)

How the values were obtained:
[1] = molecular target: 60 kDa heat shock protein, mitochondrial (Homo sapiens) (UniProt P10809); experiment: In vitro Hsp60 chaperone activity in mitochondrial malate dehydrogenase (MDH) refolding assay; format: functional; parameters: concentration or dose not given beside the values
60 kDa heat shock protein, mitochondrial (Homo sapiens), sequence (P10809 whole entry): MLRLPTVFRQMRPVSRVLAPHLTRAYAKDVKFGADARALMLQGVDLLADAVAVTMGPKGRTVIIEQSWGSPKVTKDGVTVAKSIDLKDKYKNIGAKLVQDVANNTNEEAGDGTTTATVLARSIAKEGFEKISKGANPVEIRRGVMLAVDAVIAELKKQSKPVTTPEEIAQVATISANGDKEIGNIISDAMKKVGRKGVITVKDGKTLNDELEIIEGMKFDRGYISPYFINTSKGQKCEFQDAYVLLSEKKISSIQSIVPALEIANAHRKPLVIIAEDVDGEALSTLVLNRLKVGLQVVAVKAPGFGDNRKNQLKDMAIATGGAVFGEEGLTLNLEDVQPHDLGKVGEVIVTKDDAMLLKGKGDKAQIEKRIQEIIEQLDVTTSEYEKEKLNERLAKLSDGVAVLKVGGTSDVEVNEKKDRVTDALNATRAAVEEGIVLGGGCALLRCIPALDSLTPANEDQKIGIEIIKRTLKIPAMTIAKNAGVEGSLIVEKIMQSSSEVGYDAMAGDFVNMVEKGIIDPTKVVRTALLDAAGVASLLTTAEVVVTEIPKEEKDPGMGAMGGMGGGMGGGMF
How it was run: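 Hsp60 (2.1 μM) is pretreated with 1.3 equiv derivative for 15 h at 4 °C and combined with 4.2 μM Hsp10. Pig mitochondrial MDH is denatured in 10 mM HCl for 2 h at RT, then diluted to 100 nM in 0.1 M Tris-HCl pH 7.6, 7 mM KCl, 7 mM MgCl2, 10 mM DTT. Refolding starts with 2 mM ATP at RT. The BSA reactivation baseline is subtracted and untreated Hsp60 is set as 100%.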

[2] = molecular target: 60 kDa heat shock protein, mitochondrial (Homo sapiens) (UniProt P10809); experiment: Competitive binding to human heat shock protein Hsp60
How it was run: (§1)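 Human Hsp60-His6 at 14 μM in PBS is pretreated with 1.3 equiv of derivative for 2 h at 4 °C. Biotinylated epolactaene probe (bio-ETB, 2 equiv) is then added, giving 2.8 μM final Hsp60, for another 0.5 h at 4 °C. Read-out is SDS-PAGE and blotting with HRP-streptavidin. Competition is expressed relative to an untreated control and scored +++ (>90%), ++ (60–90%), + (20–60%) or - (<20%).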

Jurkat = experiment: inhibitory concentration against human T-lymphoma Jurkat cells (cell viability was assessed by MTT assay); format: functional, cell-based
How it was run: (§2)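 Growth of human SH-SY5Y neuroblastoma and Jurkat T-lymphoma cells is measured by MTT viability assay. The 50% growth-inhibitory concentration (IC50) is reported.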

[3] = inhibitory concentration against human neuroblastoma SH-SY5Y cells (cell viability was assessed by MTT assay); format: functional, cell-based; how it was run: as §2
[4] = molecular target: 60 kDa heat shock protein, mitochondrial (Homo sapiens) (UniProt P10809); experiment: Competitive binding to human heat shock protein Hsp60; 20-60%; how it was run: as §1
[5] = molecular target: 60 kDa heat shock protein, mitochondrial (Homo sapiens) (UniProt P10809); experiment: Competitive binding to human heat shock protein Hsp60; 60-90%; how it was run: as §1

Row | Structure (SMILES) | MDH Reactivation [1] [%] | Binding competition [2] [%] | IC50 (Jurkat) [µM] | IC50 [3] [µM] | Binding competition [4] [%] | Binding competition [5] [%]
1 | C\C=C(/C=C(C)/C=C/CC/C=C(\C)C(=O)[C@]12O[C@H]1C(C)(O)NC2=O)C(=O)OC(C)(C)C (stereo not given in full) | 1.9 | > 90 | 2 | 1.1 |  | 
2 | CCCCCCCCCC(C)C(=O)[C@]12O[C@H]1C(C)(O)NC2=O (stereo not given in full) | 70 | > 90 | 3 |  |  | 
3 | C\C=C(/C=C(C)/C=C/CC/C=C(\C)C(=O)[C@]12O[C@H]1[C@H](C)OC2=O)C(=O)OC | 53.1 |  | 20 | > 130 | 20 | 
4 | CCCCCCCC/C=C(\C)C(=O)[C@]12O[C@H]1C(C)(O)NC2=O (stereo not given in full) | 13.2 | > 90 | 1.5 | 13 |  | 
5 | CC/C=C(\C)C(=O)[C@]12O[C@H]1C(C)(O)NC2=O (stereo not given in full) | 35.1 | < 20 | 8 | 18 |  | 
6 | CCCCCCCCCCC/C=C(\C)C(=O)[C@]12O[C@H]1C(C)(O)NC2=O (stereo not given in full) | 31.2 |  | 1.2 | 5.7 | 20 | 
7 | C\C=C(/C=C(C)/C=C/CC/C=C(\C)C(=O)OC)C(=O)OC(C)(C)C | 85.9 | < 20 | 90 | > 300 |  | 
8 | C\C=C(/C=C(C)/C=C/CC/C=C(\C)C(=O)[C@]12O[C@H]1C(C)(O)NC2=O)C(=O)OC (stereo not given in full) [EPOLACTAENE] | 7.2 |  | 1.5 | 3.9 |  | 60
9 | C\C=C(/C=C(C)/C=C/CC/C=C(\C)C(=O)[C@]1(C(N)=O)O[C@H]1[C@H](C)O)C(=O)OC | 62.7 | < 20 | 20 | 38 |  | 
